According to ChEMBL document CHEMBL1157391, “Apratoxin E, a cytotoxic peptolide from a guamanian collection of the marine cyanobacterium Lyngbya bouillonii” (J Nat Prod, 2008):
*1 amine or outer side, *2 acyl side, *3 side chain or, on linkers, in order; H or OH if unused. Where a SMILES comes first, the peptide text is derived from it. Bridges are numbered along the chain shown (N, C = ends). Roman numbers before positions name the chains, in order. [ ]: non-standard residue; d: D form. Actinocin(1to9) = Cc1c2oc3c(C)ccc(C(=O)[*:2])c3nc-2c(C(=O)[*:1])c(N)c1=O; NMeV = CN[C@H](C(=O)O)C(C)C; Sar = CNCC(=O)O

How the values were obtained:
Type in all cases: functional, cell-based
[1] = tested on: HT-29; assay: Antiproliferative activity against human HT29 cells after 48 hrs by MTT assay; details: HT-29, 48 h
Method in brief: (§1)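 Cells grown in high-glucose DMEM with 10% FBS at 37 °C under humidified 5% CO2. Seeded in 96-well plates at 10 000 (HT29), 3000 (HeLa) or 5000 (U2OS) cells per well. Treated 24 h later with a concentration series; solvent controls were 1% EtOH or 1% DMSO. Viability read by MTT after 48 h incubation.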

[2] = tested on: HeLa; assay: Antiproliferative activity against human HeLa cells after 48 hrs by MTT assay; method in brief: as §1
[3] = tested on: U2OS; assay: Antiproliferative activity against human U2OS cells after 48 hrs by MTT assay; method in brief: as §1

SMILES	IC50 [1] [µM]	IC50 [2] [µM]	IC50 [3] [µM]
Cc1c2oc3c(C)ccc(C(=O)N[C@@H]4C(=O)N[C@H](C(C)C)C(=O)N5CCC[C@H]5C(=O)N(C)CC(=O)N(C)[C@@H](C(C)C)C(=O)O[C@@H]4C)c3nc-2c(C(=O)N[C@@H]2C(=O)N[C@H](C(C)C)C(=O)N3CCC[C@H]3C(=O)N(C)CC(=O)N(C)[C@@H](C(C)C)C(=O)O[C@@H]2C)c(N)c1=O [DACTINOMYCIN] (I: T[dV]P[Sar][NMeV] / II: T[dV]P[Sar][NMeV]; ester I:1-I:C, II:1-II:C; linker I:N-II:N via Actinocin(1to9))	0.0029	0.0004	0.0032
CC[C@H](C)[C@H]1C(=O)N2CCC[C@H]2C(=O)O[C@H](C(C)(C)C)C[C@@H](C)C/C=C(\C)C2=N[C@@H](/C=C(\C)C(=O)N[C@@H](Cc3ccc(OC)cc3)C(=O)N(C)[C@@H](C)C(=O)N1C)CS2 [E-DEHYDROAPRATOXIN A]	0.041	0.121	0.16
CC[C@H](C)[C@H]1C(=O)N2CCC[C@H]2C(=O)O[C@H](C(C)(C)C)C[C@@H](C)C/C=C/C2=N[C@@H](CCC(=O)N[C@@H](Cc3ccc(OC)cc3)C(=O)N(C)[C@@H](C)C(=O)N1C)CS2 [APRATOXIN E]	0.021	0.072	0.059
CC[C@H](C)[C@H]1C(=O)N2CCC[C@H]2C(=O)O[C@H](C(C)(C)C)C[C@@H](C)C[C@H](O)[C@H](C)C2=N[C@@H](/C=C(\C)C(=O)N[C@@H](Cc3ccc(OC)cc3)C(=O)N(C)[C@@H](C)C(=O)N1C)CS2 [APRATOXIN A]	0.0014	0.01	0.01
CC(=O)O[C@H]1C(=O)[C@@]2(C)[C@H]([C@H](OC(=O)c3ccccc3)[C@]3(O)C[C@H](OC(=O)[C@H](O)[C@@H](NC(=O)c4ccccc4)c4ccccc4)C(C)=C1C3(C)C)[C@]1(OC(C)=O)CO[C@@H]1C[C@@H]2O [PACLITAXEL]	0.0019	0.0015	0.024
